Only some compounds are listed: those with a hit (about 3.5% of all), similar ones and a draw of the others.
MrgX1 antag: antagonists of human MrgX1 receptor, primary screen, HEK293 cells, Fluo-4 calcium flux; BAM8-22 antagonism; active compounds read low; B-score at 10 µM; hit rate 1.3% among 310,000; AID 588676, 2011;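 active means calcium-response B-score plate-corrected more than 3 library SD below zero, starting fluorescence within 5 deviations, no agonist response on first addition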;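 further: peak minus trough fluorescence over baseline after final BAM8-22 challenge near maximal dose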
RGS4 act: RGS4 potentiators or activators, primary screen, cell-based, HEK293 M3R inducible RGS4, calcium flux; carbachol calcium flux Fluo4; active compounds read low; B-score at 10 µM; hit rate 0.92% among 310,000; AID 463111, 2010;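 active means B-score of the integrated calcium signal more than 4 SD below the library mean, with starting fluorescence not abnormally high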;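 further: negative B-score means reduced calcium response which marks RGS4 activation or potentiation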
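Assay system: Inducible-RGS4 HEK293 cells carrying M3 receptor | Schedule: Compound preincubation 20 min at room temperature before agonist | Signal: Kinetic calcium fluorescence imaging with Fluo4-AM dye, 2 µM | Read-out basis: B score from integrated fluorescence ratio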
RGS4 block: RGS4 inhibitors, primary screen, cell-based, HEK293 M3R inducible RGS4, calcium flux; Regulator of G-protein signaling 4 (Homo sapiens), P49798; Fluo-4 calcium flux; active compounds read high; triggered by carbachol at its EC20; B-score at 10 µM; hit rate 0.45% among 310,000;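 active means B-score, a plate-corrected calcium signal, over three deviations above library mean, with baseline fluorescence within five deviations of library mean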;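 further: RGS4 expression induced by doxycycline in cells with stable M3 receptor; B-score is computed from the integrated fluorescence ratio over baseline after carbachol; higher B-score means a larger calcium signal and so more RGS4 inhibition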
Target sequence (P49798 whole entry, looked up): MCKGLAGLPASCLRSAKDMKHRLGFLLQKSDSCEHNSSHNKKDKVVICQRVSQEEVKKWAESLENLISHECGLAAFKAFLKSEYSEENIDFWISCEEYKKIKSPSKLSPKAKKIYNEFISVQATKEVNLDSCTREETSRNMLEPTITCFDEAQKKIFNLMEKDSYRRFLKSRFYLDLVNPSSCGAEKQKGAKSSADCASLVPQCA
MrgX1 allo act: positive allosteric modulators of MrgX1, primary screen, HEK293 cells, Fluo-4 calcium flux | Mas-related G-protein coupled receptor member X1 (Homo sapiens), Q96LB2 | FDSS; active compounds read high | B-score at 10 µM | hit rate 0.63% among 310,000 | AID 588675, 2011;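 active means plate-corrected calcium response at least 3 library SD above typical, normal starting fluorescence, not activating the receptor alone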;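 further: compound read alongside a low EC10 to EC30 dose of BAM8-22 agonist; peak minus trough fluorescence over baseline measured at the second addition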
MrgX1 ag: agonists of human MrgX1 receptor, primary screen, HEK293 cells, Fluo-4 calcium flux | Mas-related G-protein coupled receptor member X1 (Homo sapiens), Q96LB2 | Fluo-4 calcium fluorescence, agonist mode; active compounds read high | B-score at 10 µM | hit rate 0.44% among 310,000 | AID 588627, 2011;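 active means calcium response B-score plate-corrected fluorescence ratio at least 3 library SD, with starting fluorescence B-score inside 5 SD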
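Test system: HEK293 cells stably expressing human MrgX1 receptor; amount: 15,000 cells per well; doses: compound delivered in addition one of three; times: overnight plating before 1 h dye loading; detection: Fluo-4 NW calcium-flux fluorescence, kinetic read; read-out basis: B-scored fluorescence response ratio; controls: positive and negative controls per plate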
A number is an active result; - = inactive; . = no result shown.

SMILES | MrgX1 antag | RGS4 act | RGS4 block | MrgX1 allo act | MrgX1 ag
CN(CC(=O)NCC(c1ccco1)N1CCCCC1)S(=O)(=O)c1ccc(Cl)cc1 (stereo unspecified) | - | - | - | - | -
CN(C)/C=C/C(=O)c1ccc(N2CCN(c3ncc(C(F)(F)F)cc3Cl)CC2)cc1 | - | - | - | - | -
O=C(Nc1cccc(Cl)c1)C1C2CCC3C(CCC21)C3(Cl)Cl (stereo unspecified) | - | -7.5 | - | - | -
O=C(CCl)c1ccc2c(c1)CCN2C(=O)C1CC1 | - | - | 7.1 | - | 33
O=[N+]([O-])c1ccc(N/N=C/C=C/c2ccco2)cc1 | -10.4 | -7.36 | - | - | -
COc1ccc2cc(OCC(=O)NNC(=O)Nc3ccc(F)cc3)ccc2c1 | - | - | - | - | -
O=C(O)CCCCCCC1C(=O)NC(=O)N1CCC(O)C1CCCCC1 (stereo unspecified) | - | - | - | - | 31
O=S(=O)(c1ccc(F)cc1)c1nc(-c2ccccc2)oc1N1CCOCC1 | - | - | - | - | -
O=[N+]([O-])c1ccc(Nc2nc(N/N=C/c3cccc(F)c3)nc(N3CCCC3)n2)cc1 | - | - | - | - | -
CCOC(=O)c1cc(C#N)c(Oc2ccc(F)cc2)nc1-c1ccccc1 | - | - | - | - | -
Cc1nn(CCCC(=O)NCCc2ccccc2)c(C)c1[N+](=O)[O-] | - | - | - | 7.2 | -
O=C(O)c1ccc(C2Nc3ccccc3C(=O)N2Cc2ccccc2)cc1 (stereo unspecified) | - | - | - | - | -
CCOC(=O)c1ccc(N2C(=O)c3n[nH]c(C)c3C2c2ccco2)cc1 (stereo unspecified) | - | - | - | - | -
CCc1cccc2c(C(=O)COC(=O)c3nn(C)c(=O)c4ccccc34)c[nH]c12 | - | -7.33 | - | - | -
COc1ccc(OC)c(NC(=O)CSc2nnc(CNC(=O)c3cc(OC)c(OC)c(OC)c3)o2)c1 | - | - | - | - | -
CCC(C)Sc1ccc(-c2nc3ccc(C)cn3c2NCc2ccccc2)cc1OC (stereo unspecified) | - | -8.6 | - | - | -
Cc1nn2c(N3CCCC3)cc(C(C)C)nc2c1-c1ccccc1 | - | -7.1 | - | - | -
O=C(Nc1ccc(CN2CCCCC2)cc1)c1cc(Br)ccc1Cl | -5.52 | - | - | - | -
COc1cc(/C=C2\SC(=S)N(Nc3ncc(C(F)(F)F)cc3Cl)C2=O)ccc1O | - | - | - | 16.8 | -
COC(=O)c1ccccc1-c1ccc(C(c2c(C)[nH][nH]c2=O)c2c(C)[nH][nH]c2=O)o1 | - | - | - | - | -
CCN1C(=O)[C@@H]2Cc3c([nH]c4ccccc34)C(c3ccc(OC)cc3)N2C1=S (stereo partly specified) | -4.55 | - | - | - | -
CS(=O)(=O)c1ccc(C(=O)OCC(=O)c2ccc(Cl)s2)cc1 | - | - | - | - | -
CC(=O)c1cccc(NC(=O)C2CCCCC2)c1 | - | - | - | - | -
COc1ccc(/C=N/NC(=O)c2cccc(OC(F)(F)C(F)F)c2)cc1O | - | - | - | - | -
O=[N+]([O-])c1cccc(C2CC(c3ccccc3)=NN2c2ccccc2)c1 (stereo unspecified) | -7.63 | - | - | - | -
SMILES | MrgX1 antag | RGS4 act | RGS4 block | MrgX1 allo act | MrgX1 ag
CC(=O)N(C)c1ccc(NC(=O)N2CCOCC2)cc1 | - | - | - | - | -
COc1ccccc1NS(=O)(=O)c1cc(NC(=O)Nc2cccc(C)c2)ccc1N1CCCCC1 | - | - | - | - | -
CCC(C)n1c(=S)[nH]c2c(sc3ccc([N+](=O)[O-])cc32)c1=O (stereo unspecified) | - | - | - | 9.2 | -
CCNC(=O)NC1c2ccccc2CSc2ccccc21 (stereo unspecified) | - | - | - | - | -
CC(C)N1CCN(C(=O)c2ccc(OC3CCN(CCc4ccccc4)CC3)cc2)CC1 | - | - | - | - | -
CN(C)CC/C=C1\c2cc(F)ccc2CSc2ccccc21 | - | -8.8 | - | - | -
COc1cc(NC(=O)C2C3CCC(O3)C2C(=O)O)cc(OC)c1 (stereo unspecified) | - | - | - | - | -
CS(=O)(=O)c1nc(-c2ccco2)cc(C(F)(F)F)n1 | - | -7.03 | - | - | -
CN(C)CCCN(C(=O)CCSc1ccccc1)c1nc2cc3c(cc2s1)OCO3 | - | - | - | - | -
O=[N+]([O-])c1ccc(S(=O)(=O)Nc2ccc(-c3ccc(N4CCCC4)nn3)cc2)cc1 | - | - | - | 6.7 | -

Assay outcomes from PubChem BioAssay.
